Converted amounts (≈) assume the structure as drawn.
Columns and labels:
Format in all cases: functional
[1] = test system: Pseudomonas aeruginosa; assay: Antibacterial activity against IMP-4 producing Pseudomonas aeruginosa isolate 208247 after 18 hrs in presence of BPL by CLSI broth microdilution method; conditions: isolate 208247, 18 h
Summary of the method: (§1)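 CLSI broth microdilution against clinical isolates (ESBL E. coli, KPC-2 MDR K. pneumoniae, IMP-4 MDR P. aeruginosa; five per species). Iron limitation: Mueller-Hinton broth supplemented with 16 mg/liter 2,2'-bipyridyl to complex iron and induce iron uptake systems. Read-out: MIC.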

[2] = test system: Klebsiella pneumoniae; assay: Antibacterial activity against KPC-2 producing Klebsiella pneumoniae isolate 212229 after 18 hrs in presence of BPL by CLSI broth microdilution method; conditions: isolate 212229, 18 h; summary of the method: as §1
[3] = test system: Escherichia coli; assay: Antibacterial activity against extended-spectrum beta-lactamase producing Escherichia coli isolate 106342 after 18 hrs in presence of BPL by CLSI broth microdilution method; conditions: isolate 106342, 18 h; summary of the method: as §1
[4] = test system: Escherichia coli; assay: Antibacterial activity against extended-spectrum beta-lactamase producing Escherichia coli isolate 212648 after 18 hrs in presence of BPL by CLSI broth microdilution method; conditions: isolate 212648, 18 h; summary of the method: as §1
[5] = test system: Pseudomonas aeruginosa; assay: Antibacterial activity against IMP-4 producing Pseudomonas aeruginosa isolate 212886 after 18 hrs by CLSI broth microdilution method; conditions: isolate 212886, 18 h
[6] = test system: Klebsiella pneumoniae; assay: Antibacterial activity against KPC-2 producing Klebsiella pneumoniae isolate 212229 after 18 hrs by CLSI broth microdilution method; conditions: isolate 212229, 18 h
[7] = test system: Klebsiella pneumoniae; assay: Antibacterial activity against KPC-2 producing Klebsiella pneumoniae isolate 209735 after 18 hrs by CLSI broth microdilution method; conditions: isolate 209735, 18 h
[8] = test system: Klebsiella pneumoniae; assay: Selectivity index, ratio of MIC for against KPC-2 producing Klebsiella pneumoniae isolate 212423 to MIC for against KPC-2 producing Klebsiella pneumoniae isolate 212423 in presence of BPL
[9] = test system: Escherichia coli; assay: Antibacterial activity against Escherichia coli isolate 210737 after 18 hrs in presence of BPL by CLSI broth microdilution method; conditions: isolate 210737, 18 h; summary of the method: as §1
[10] = test system: Klebsiella pneumoniae; assay: Antibacterial activity against KPC-2 producing Klebsiella pneumoniae isolate 212423 after 18 hrs by CLSI broth microdilution method; conditions: isolate 212423, 18 h
[11] = test system: Klebsiella pneumoniae; assay: Antibacterial activity against KPC-2 producing Klebsiella pneumoniae isolate 209632 after 18 hrs by CLSI broth microdilution method; conditions: isolate 209632, 18 h
[12] = test system: Escherichia coli; assay: Antibacterial activity against Escherichia coli isolate 210737 after 18 hrs by CLSI broth microdilution method; conditions: isolate 210737, 18 h
[13] = test system: Klebsiella pneumoniae; assay: Antibacterial activity against KPC-2 producing Klebsiella pneumoniae isolate 209735 after 18 hrs in presence of BPL by CLSI broth microdilution method; conditions: isolate 209735, 18 h; summary of the method: as §1
[14] = test system: Pseudomonas aeruginosa; assay: Antibacterial activity against IMP-4 producing Pseudomonas aeruginosa isolate 212886 after 18 hrs in presence of BPL by CLSI broth microdilution method; conditions: isolate 212886, 18 h; summary of the method: as §1
[15] = test system: Escherichia coli; assay: Antibacterial activity against extended-spectrum beta-lactamase producing Escherichia coli isolate 212648 after 18 hrs by CLSI broth microdilution method; conditions: isolate 212648, 18 h
[16] = test system: Escherichia coli; assay: Antibacterial activity against extended-spectrum beta-lactamase producing Escherichia coli isolate 209285 after 18 hrs by CLSI broth microdilution method; conditions: isolate 209285, 18 h
[17] = test system: Escherichia coli; assay: Antibacterial activity against extended-spectrum beta-lactamase producing Escherichia coli isolate 106342 after 18 hrs by CLSI broth microdilution method; conditions: isolate 106342, 18 h
[18] = test system: Klebsiella pneumoniae; assay: Selectivity index, ratio of MIC for against KPC-2 producing Klebsiella pneumoniae isolate 209735 to MIC for against KPC-2 producing Klebsiella pneumoniae isolate 209735 in presence of BPL
[19] = test system: Escherichia coli; assay: Antibacterial activity against extended-spectrum beta-lactamase producing Escherichia coli isolate 208687 after 18 hrs by CLSI broth microdilution method; conditions: isolate 208687, 18 h
[20] = test system: Pseudomonas aeruginosa; assay: Antibacterial activity against IMP-4 producing Pseudomonas aeruginosa isolate 209321 after 18 hrs by CLSI broth microdilution method; conditions: isolate 209321, 18 h
[21] = test system: Pseudomonas aeruginosa; assay: Antibacterial activity against IMP-4 producing Pseudomonas aeruginosa isolate 209471 after 18 hrs by CLSI broth microdilution method; conditions: isolate 209471, 18 h
[22] = test system: Klebsiella pneumoniae; assay: Antibacterial activity against KPC-2 producing Klebsiella pneumoniae isolate 212232 after 18 hrs in presence of BPL by CLSI broth microdilution method; conditions: isolate 212232, 18 h; summary of the method: as §1
[23] = test system: Pseudomonas aeruginosa; assay: Antibacterial activity against IMP-4 producing Pseudomonas aeruginosa isolate 207272 after 18 hrs in presence of BPL by CLSI broth microdilution method; conditions: isolate 207272, 18 h; summary of the method: as §1
[24] = test system: Klebsiella pneumoniae; assay: Antibacterial activity against KPC-2 producing Klebsiella pneumoniae isolate 209632 after 18 hrs in presence of BPL by CLSI broth microdilution method; conditions: isolate 209632, 18 h; summary of the method: as §1
[25] = test system: Pseudomonas aeruginosa; assay: Antibacterial activity against IMP-4 producing Pseudomonas aeruginosa isolate 207272 after 18 hrs by CLSI broth microdilution method; conditions: isolate 207272, 18 h
[26] = test system: Klebsiella pneumoniae; assay: Selectivity index, ratio of MIC for against KPC-2 producing Klebsiella pneumoniae isolate 212232 to MIC for against KPC-2 producing Klebsiella pneumoniae isolate 212232 in presence of BPL
[27] = test system: Klebsiella pneumoniae; assay: Antibacterial activity against KPC-2 producing Klebsiella pneumoniae isolate 212232 after 18 hrs by CLSI broth microdilution method; conditions: isolate 212232, 18 h
[28] = test system: Escherichia coli; assay: Antibacterial activity against extended-spectrum beta-lactamase producing Escherichia coli isolate 208687 after 18 hrs in presence of BPL by CLSI broth microdilution method; conditions: isolate 208687, 18 h; summary of the method: as §1
[29] = test system: Pseudomonas aeruginosa; assay: Antibacterial activity against IMP-4 producing Pseudomonas aeruginosa isolate 209471 after 18 hrs in presence of BPL by CLSI broth microdilution method; conditions: isolate 209471, 18 h; summary of the method: as §1
[30] = test system: Pseudomonas aeruginosa; assay: Antibacterial activity against IMP-4 producing Pseudomonas aeruginosa isolate 209321 after 18 hrs in presence of BPL by CLSI broth microdilution method; conditions: isolate 209321, 18 h; summary of the method: as §1
[31] = test system: Klebsiella pneumoniae; assay: Selectivity index, ratio of MIC for against KPC-2 producing Klebsiella pneumoniae isolate 212229 to MIC for against KPC-2 producing Klebsiella pneumoniae isolate 212229 in presence of BPL
[32] = test system: Escherichia coli; assay: Antibacterial activity against extended-spectrum beta-lactamase producing Escherichia coli isolate 209285 after 18 hrs in presence of BPL by CLSI broth microdilution method; conditions: isolate 209285, 18 h; summary of the method: as §1
[33] = test system: Klebsiella pneumoniae; assay: Selectivity index, ratio of MIC for against KPC-2 producing Klebsiella pneumoniae isolate 209632 to MIC for against KPC-2 producing Klebsiella pneumoniae isolate 209632 in presence of BPL
[34] = test system: Klebsiella pneumoniae; assay: Antibacterial activity against KPC-2 producing Klebsiella pneumoniae isolate 212423 after 18 hrs in presence of BPL by CLSI broth microdilution method; conditions: isolate 212423, 18 h; summary of the method: as §1
[35] = test system: Pseudomonas aeruginosa; assay: Antibacterial activity against IMP-4 producing Pseudomonas aeruginosa isolate 208247 after 18 hrs by CLSI broth microdilution method; conditions: isolate 208247, 18 h
[36] = test system: Escherichia coli; assay: Selectivity index, ratio of MIC for against extended-spectrum beta-lactamase producing Escherichia coli isolate 209285 to MIC for extended-spectrum beta-lactamase producing Escherichia coli isolate 209285 in presence of BPL
[37] = test system: Escherichia coli; assay: Selectivity index, ratio of MIC for against extended-spectrum beta-lactamase producing Escherichia coli isolate 208687 to MIC for extended-spectrum beta-lactamase producing Escherichia coli isolate 208687 in presence of BPL
[38] = test system: Pseudomonas aeruginosa; assay: Selectivity index, ratio of MIC for against IMP-4 producing Pseudomonas aeruginosa isolate 207272 to MIC for against IMP-4 producing Pseudomonas aeruginosa isolate 207272 in presence of BPL
[39] = test system: Pseudomonas aeruginosa; assay: Selectivity index, ratio of MIC for against IMP-4 producing Pseudomonas aeruginosa isolate 208247 to MIC for against IMP-4 producing Pseudomonas aeruginosa isolate 208247 in presence of BPL
[40] = test system: Escherichia coli; assay: Selectivity index, ratio of MIC for against Escherichia coli isolate 210737 to MIC for Escherichia coli isolate 210737 in presence of BPL
[41] = test system: Escherichia coli; assay: Selectivity index, ratio of MIC for against extended-spectrum beta-lactamase producing Escherichia coli isolate 212648 to MIC for extended-spectrum beta-lactamase producing Escherichia coli isolate 212648 in presence of BPL
[42] = test system: Pseudomonas aeruginosa; assay: Selectivity index, ratio of MIC for against IMP-4 producing Pseudomonas aeruginosa isolate 209471 to MIC for against IMP-4 producing Pseudomonas aeruginosa isolate 209471 in presence of BPL
[43] = test system: Escherichia coli; assay: Selectivity index, ratio of MIC for against extended-spectrum beta-lactamase producing Escherichia coli isolate 106342 to MIC for extended-spectrum beta-lactamase producing Escherichia coli isolate 106342 in presence of BPL

SMILES: CC(C)C(O/N=C(\C(=O)NC1C(=O)N(S(=O)(=O)O)C1(CF)CF)c1csc(N)n1)c1cc(=O)c(O)cn1O (configuration not stated)
- MIC [1]: 64 µg/mL
- MIC [2]: > 64 µg/mL
- MIC [3]: > 64 µg/mL
- MIC [4]: > 64 µg/mL
- MIC [5]: > 64 µg/mL
- MIC [6]: > 64 µg/mL
- MIC [7]: > 64 µg/mL
- Selectivity Index [8]: 8
- MIC [9]: > 64 µg/mL
- MIC [10]: > 64 µg/mL
- MIC [11]: > 64 µg/mL
- MIC [12]: > 64 µg/mL
- MIC [13]: > 64 µg/mL
- MIC [14]: > 64 µg/mL
- MIC [15]: > 64 µg/mL
- MIC [16]: > 64 µg/mL
- MIC [17]: > 64 µg/mL
- Selectivity Index [18]: 8
- MIC [19]: > 64 µg/mL
- MIC [20]: > 64 µg/mL
- MIC [21]: > 64 µg/mL
- MIC [22]: 4 µg/mL
- MIC [23]: > 64 µg/mL
- MIC [24]: > 64 µg/mL
- MIC [25]: > 64 µg/mL
- Selectivity Index [26]: 8
- MIC [27]: 32 µg/mL (≈ 55.1 µM)
- MIC [28]: > 64 µg/mL
- MIC [29]: > 64 µg/mL
- MIC [30]: > 64 µg/mL
- Selectivity Index [31]: 8
- MIC [32]: > 64 µg/mL
- Selectivity Index [33]: 8
- MIC [34]: > 64 µg/mL
- MIC [35]: > 64 µg/mL

SMILES: CC(C)C(O/N=C(\C(=O)N[C@@H]1C(=O)N(S(=O)(=O)O)[C@@H]1CSc1nc2ccccc2o1)c1csc(N)n1)c1cc(=O)c(O)cn1O (some centres not stated)
- MIC [1]: 64 µg/mL
- MIC [2]: 1 µg/mL
- MIC [3]: 1 µg/mL
- MIC [4]: 1 µg/mL
- MIC [5]: > 64 µg/mL
- MIC [6]: 2 µg/mL (≈ 2.94 µM)
- MIC [7]: 4 µg/mL (≈ 5.88 µM)
- Selectivity Index [8]: 2
- MIC [9]: 0.5 µg/mL
- MIC [10]: 4 µg/mL (≈ 5.88 µM)
- MIC [11]: 2 µg/mL (≈ 2.94 µM)
- MIC [12]: 1 µg/mL (≈ 1.47 µM)
- MIC [13]: 2 µg/mL
- MIC [14]: > 64 µg/mL
- MIC [15]: 2 µg/mL (≈ 2.94 µM)
- MIC [16]: 4 µg/mL (≈ 5.88 µM)
- Selectivity Index [36]: 2
- MIC [17]: 2 µg/mL (≈ 2.94 µM)
- Selectivity Index [18]: 2
- MIC [19]: 4 µg/mL (≈ 5.88 µM)
- MIC [20]: > 64 µg/mL
- Selectivity Index [37]: 4
- MIC [21]: 64 µg/mL (≈ 94.2 µM)
- MIC [22]: 0.5 µg/mL
- MIC [23]: 64 µg/mL
- Selectivity Index [38]: 1
- MIC [24]: 2 µg/mL
- MIC [25]: 64 µg/mL (≈ 94.2 µM)
- Selectivity Index [26]: 8
- Selectivity Index [39]: 1
- MIC [27]: 4 µg/mL (≈ 5.88 µM)
- Selectivity Index [40]: 2
- MIC [28]: 1 µg/mL
- MIC [29]: 64 µg/mL
- Selectivity Index [41]: 2
- Selectivity Index [42]: 1
- MIC [30]: > 64 µg/mL
- Selectivity Index [43]: 2
- Selectivity Index [31]: 2
- MIC [32]: 2 µg/mL
- Selectivity Index [33]: 1
- MIC [34]: 2 µg/mL
- MIC [35]: 64 µg/mL (≈ 94.2 µM)

SMILES: C[C@@H](O)[C@H]1C(=O)N2C(C(=O)O)=C(S[C@@H]3CN[C@H](C(=O)N(C)C)C3)[C@H](C)[C@H]12 [MEROPENEM]
- MIC [6]: > 64 µg/mL
- MIC [12]: 0.125 µg/mL (≈ 0.326 µM)
- MIC [15]: 8 µg/mL (≈ 20.9 µM)
- MIC [16]: 1 µg/mL (≈ 2.61 µM)
- MIC [17]: 8 µg/mL (≈ 20.9 µM)
- MIC [19]: 0.125 µg/mL (≈ 0.326 µM)
- MIC [21]: 32 µg/mL (≈ 83.4 µM)
- MIC [27]: > 64 µg/mL
- MIC [35]: 32 µg/mL (≈ 83.4 µM)

From ChEMBL document CHEMBL4152188, “Design, synthesis and biological evaluation of C(4) substituted monobactams as antibacterial agents against multidrug-resistant Gram-negative bacteria” (Eur J Med Chem, 2018)
